Active and inactive are the calls of the source. The rule behind the calls is not given here.
Key:
[1] = Antioxidant activity assessed as superoxide radical anion scavenging activity after 100 secs by xanthine/xanthine oxidase method; assay type: functional
In short: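 Cell-free chemiluminescence: 1 mM xanthine with test solution (5–80 μM), reaction started by injecting 1 mM luminol and 0.5 U/mL xanthine oxidase (stock concentrations). Light read for 100 s at 37 °C; output as RLU or area under the curve, relative to solvent control (100%); n = 9.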

Rattus norvegicus = species: Rattus norvegicus; assay: Inhibition of ischemia-reperfusion-induced NF-kappaB binding activity in Sprague-Dawley rat liver at 2.26 mM treated prior to ischemic reperfusion by EMSA
Liver [2] = assay: Effect on ischemic and reperfusion-induced injury in Sprague-Dawley rat hepatic tissue at 2.26 mM before ischemic period assessed as ALT level; assay type: functional, tissue-based; conditions: Sprague-Dawely
In short: (§1)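 Male Sprague–Dawley rats (200–240 g) livers perfused with Krebs–Henseleit buffer pH 7.4, 37 °C; 2.26 mM compound or solvent injected via portal vein before 6 h cold ischemia at 4 °C; reperfused 150 min at 37 °C. Perfusate ALT, AST, LDH measured over time on clinical analyzer at 37 °C; mean ± SEM, n = 3.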

Liver [3] = assay: Effect on ischemic and reperfusion-induced injury in Sprague-Dawley rat hepatic tissue at 2.26 mM before ischemic period assessed as LDH level; assay type: functional, tissue-based; conditions: Sprague-Dawely; in short: as §1
[4] = molecular target: RAC-alpha serine/threonine-protein kinase (Rattus norvegicus) (UniProt P47196); assay: Inhibition of AKt phosphorylation in Sprague-Dawley rat ischemic reperfusion treated hepatic tissue at 2.26 mM before ischemic period by Western blot analysis
In short: (§2)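 Rat livers given 2.26 mM or solvent via portal vein before 6 h cold ischemia and 150 min reperfusion. Western blot with antibodies to Bcl-xl or phospho-Akt (Ser-473, Thr-308), overnight at 4 °C, HRP secondary; β-actin loading control; densitometry; untreated livers as control; n = 3.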

HEK293 [5] = assay: Antioxidant activity in human HEK293 cells loaded with dihyfrofluresceindiacetate at 40 uM; assay type: functional
In short: (§3)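 HEK 293 cells grown to 85–90% confluency, pretreated 2 h with compound (40 μM) or NAC (1 mM); 20 μM dihydrofluorescein diacetate loaded during final 30 min at 37 °C in dark; washed, then 1 mM H2O2 for 20 min. Fluorescence ex 485/em 535 nm versus corresponding controls; mean ± SEM, n = 4.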

HEK293 [6] = assay: Cytotoxicity against human HEK293 cells upto 10 to 300 uM after 3 hrs by MTT assay; assay type: cell-based; conditions: hek293, 3 h
In short: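 HEK 293 cells near 85–90% confluency exposed 3 h to 10–300 μM; MTT added, 1 h at 37 °C; formazan dissolved in DMSO and absorbance read at 550 nm.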

[7] = Inhibition of TNF-alpha-induced NF-kappaB activation expressed in human HEK293 cells preincubated for 2 hrs before TNFalpha challenge by leuciferase reporter gene assay; assay type: cell-based
In short: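 HEK 293 cells transiently transfected (Ca2+-phosphate) with NF-κB-driven firefly luciferase plasmid, replated 1×10^5 cells/well, grown 16 h; preincubated 2 h with 5–60 μM, then 1 ng/mL TNF-α for 6 h; PDTC 50 μM positive control. Lysate luciferase read; solvent-treated = 100%; mean ± SEM, n = 3.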

[8] = molecular target: Bcl-2-like protein 1 (Rattus norvegicus) (UniProt P53563); assay: Reduction of Bcl-xl level in Sprague-Dawley rat ischemic-reperfused hepatic tissue at 2.26 mM treated before ischemic period by Western blot analysis; assay type: functional; in short: as §2
[9] = molecular target: T1, Caspase-3 (Rattus norvegicus) (UniProt P55213); assay: Induction of caspase 3 in Sprague-Dawley rat ischemic-reperfused hepatic tissue assessed as generation of free fluorescent 7-amino-4-trifluoro-methylcoumarin at 2.26 mM treated before ischemic period
T1 sequence (whole entry): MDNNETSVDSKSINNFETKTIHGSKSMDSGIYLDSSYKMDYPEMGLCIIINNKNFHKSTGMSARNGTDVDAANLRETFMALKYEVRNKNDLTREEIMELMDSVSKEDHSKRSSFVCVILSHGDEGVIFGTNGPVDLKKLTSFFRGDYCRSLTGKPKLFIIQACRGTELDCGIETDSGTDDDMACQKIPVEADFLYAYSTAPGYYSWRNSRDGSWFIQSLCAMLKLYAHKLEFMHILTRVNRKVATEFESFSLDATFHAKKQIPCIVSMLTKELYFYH
In short: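 Isolated perfused rat livers (2.26 mM or solvent into portal vein, 6 h 4 °C cold ischemia, 150 min reperfusion). Tissue extracts incubated with Ac-DEVD-AFC; AFC fluorescence ex 385/em 505 nm; untreated livers set as 1; mean ± SEM, n = 3.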

HEK293 [10] = assay: Antioxidant activity in human HEK293 cells loaded with dihyfrofluresceindiacetate at 1 mM; assay type: functional; in short: as §3
Liver [11] = assay: Inhibition of ischemic and reperfusion-induced SOD activity in Sprague-Dawley rat hepatic tissue at 26.6 mM before ischemic period by pyragallol method; assay type: functional, tissue-based; conditions: 2.26 mM, in the assay text read “2.26 mM” for “26.6 mM”
In short: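 Perfused rat livers (portal-vein pretreatment before 6 h cold ischemia, 150 min reperfusion). Tissue SOD activity by pyrogallol autoxidation method (one unit inhibits autoxidation 50%), normalized to Bradford protein, expressed as percent of untreated controls; mean ± SEM, n = 3.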

Liver [12] = assay: Inhibition of ischemic and reperfusion-induced oxidative stress in Sprague-Dawley rat hepatic tissue at 26.6 mM before ischemic period assessed as decrease in 8-isoprostane level; assay type: functional, tissue-based; conditions: 2.26 mM, in the assay text read “2.26 mM” for “26.6 mM”
In short: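 Liver homogenates from perfused rat livers after cold ischemia/reperfusion; 8-isoprostane by competitive EIA with acetylcholinesterase conjugate, absorbance 412 nm; percent of untreated controls.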

Liver [13] = assay: Inhibition of ischemic and reperfusion-induced of GSH activity in Sprague-Dawley rat hepatic tissue at 26.6 mM before ischemic period by DTNB reduction assay; assay type: functional, tissue-based; conditions: 2.26 mM, in the assay text read “2.26 mM” for “26.6 mM”
In short: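 Total glutathione in liver homogenate from perfused rat livers after cold ischemia/reperfusion, measured colorimetrically via DTNB reduction at 405 nm; normalized to Bradford protein; percent of untreated controls.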

Liver [14] = assay: Effect on ischemic and reperfusion-induced injury in Sprague-Dawley rat hepatic tissue at 2.26 mM before ischemic period assessed as AST level; assay type: functional, tissue-based; conditions: Sprague-Dawely; in short: as §1

Chain of Bcl-2-like protein 1 (Rattus norvegicus) (P53563 whole entry, the tested form may be a part): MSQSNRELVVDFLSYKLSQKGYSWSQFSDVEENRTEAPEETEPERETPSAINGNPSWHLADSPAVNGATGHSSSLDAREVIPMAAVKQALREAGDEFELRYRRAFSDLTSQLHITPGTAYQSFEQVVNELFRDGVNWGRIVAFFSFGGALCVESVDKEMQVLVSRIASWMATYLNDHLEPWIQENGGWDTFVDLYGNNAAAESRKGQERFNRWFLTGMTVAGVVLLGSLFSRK
Chain of RAC-alpha serine/threonine-protein kinase (Rattus norvegicus) (P47196 whole entry, the tested form may be a part): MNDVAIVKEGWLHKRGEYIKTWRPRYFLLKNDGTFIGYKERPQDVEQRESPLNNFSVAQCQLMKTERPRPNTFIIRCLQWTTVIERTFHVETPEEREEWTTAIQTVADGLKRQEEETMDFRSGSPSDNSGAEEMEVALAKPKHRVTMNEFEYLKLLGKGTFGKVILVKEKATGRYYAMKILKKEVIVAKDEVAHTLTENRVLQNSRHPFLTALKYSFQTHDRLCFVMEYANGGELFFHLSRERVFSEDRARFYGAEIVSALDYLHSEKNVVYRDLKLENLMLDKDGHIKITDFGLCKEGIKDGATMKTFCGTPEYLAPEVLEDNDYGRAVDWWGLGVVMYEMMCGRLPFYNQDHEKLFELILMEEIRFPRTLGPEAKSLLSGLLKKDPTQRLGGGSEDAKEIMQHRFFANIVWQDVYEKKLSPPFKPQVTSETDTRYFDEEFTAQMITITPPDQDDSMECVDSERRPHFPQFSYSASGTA

COc1cc(O)c(CC=C(C)C)c(O)c1C(=O)/C=C/c1ccc(O)cc1 [XANTHOHUMOL]
IC50 [1]: 15 µM | inhibition (Rattus norvegicus): Active | Activity (Liver [2]): inactive | Activity (Liver [3]): inactive | inhibition [4]: Active | Activity (HEK293 [5]): 71.9% | Activity (HEK293 [6]): Non-toxic | IC50 [7]: 35 µM | Activity [8]: Active | Activity [9]: Active | Activity (HEK293 [10]): 46.2% | inhibition (Liver [11]): Active | inhibition (Liver [12]): Active | inhibition (Liver [13]): Active | Activity (Liver [14]): inactive

— ChEMBL document CHEMBL1154284, “Antioxidant effects of xanthohumol and functional impact on hepatic ischemia-reperfusion injury” (J Nat Prod, 2009)
